# Measurements published in ChEMBL document CHEMBL4400546, “A Cinchona Alkaloid Antibiotic That Appears To Target ATP Synthase in Streptococcus pneumoniae” (J Med Chem, 2019).
# Key:
# [1] = test system: Streptococcus pneumoniae; experiment: Antibacterial activity against Streptococcus pneumoniae D39 after 20 hrs by CLSI-based microdilution method; format: functional; settings: D39, 20 h
# [2] = AUCt in ICR mouse at 2.5 mg/kg, iv by LC-MS/MS analysis; format: ADME, organism-based; settings: in vivo
# How it was run: (§1)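 Single-dose PK in male ICR mice, bolus p.o. 25 mg/kg or i.v. 2.5 mg/kg. Plasma concentration followed over time, n = 3. Parameters derived by noncompartmental analysis of the concentration–time curves. Oral bioavailability calculated from AUC.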
# [3] = Clearance in ICR mouse at 2.5 mg/kg, iv by LC-MS/MS analysis; format: ADME, organism-based; settings: in vivo; how it was run: as §1
# [4] = Tmax in ICR mouse at 25 mg/kg, po via bolus administration by LC-MS/MS analysis; format: ADME, organism-based; settings: in vivo
# How it was run: (§2)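 Male ICR mice, single oral bolus at 25 mg/kg. Serum concentration-time profiles (n = 3) analysed by noncompartmental analysis.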
# [5] = Oral bioavailability in ICR mouse at 25 mg/kg via bolus administration by LC-MS/MS analysis; format: ADME, organism-based; settings: in vivo; how it was run: as §2
# [6] = Elimination half life in ICR mouse at 2.5 mg/kg, iv by LC-MS/MS analysis; format: ADME, organism-based; settings: in vivo, read-out: beta t1/2 (converted); how it was run: as §1
# [7] = Cmax in ICR mouse at 25 mg/kg, po via bolus administration by LC-MS/MS analysis; format: ADME, organism-based; design: dose 25 mg/kg, route oral; settings: in vivo; how it was run: as §1
# [8] = Tmax in ICR mouse at 2.5 mg/kg, iv by LC-MS/MS analysis; format: ADME, organism-based; settings: in vivo
# How it was run: (§3)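 Male ICR mice, single i.v. bolus at 2.5 mg/kg. Serum concentration-time curves (n = 3) analysed noncompartmentally to give Tmax and steady-state volume of distribution.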
# [9] = Cytotoxicity against human HepG2 cells assessed as reduction in cell viability after 48 hrs by Alamar Blue assay; format: cell-based
# [10] = AUCt in ICR mouse at 25 mg/kg, po via bolus administration by LC-MS/MS analysis; format: ADME, organism-based; settings: in vivo; how it was run: as §1
# [11] = Elimination half life in ICR mouse at 25 mg/kg, po via bolus administration by LC-MS/MS analysis; format: ADME, organism-based; settings: in vivo, read-out: beta t1/2 (converted); how it was run: as §1
# [12] = Cmax in ICR mouse at 2.5 mg/kg, iv by LC-MS/MS analysis; format: ADME, organism-based; design: dose 2.5 mg/kg, route intravenous; settings: in vivo; how it was run: as §1
# [13] = Volume of distribution at steady state in ICR mouse at 2.5 mg/kg, iv by LC-MS/MS analysis; format: ADME, organism-based; settings: in vivo, read-out: Vdss; how it was run: as §3
# [14] = test system: Streptococcus pneumoniae; experiment: Antibacterial activity against amoxicillin/penicillin/erythromycin/ertapenem/moxifloxacin/cefotaxime-resistant Streptococcus pneumoniae TH2889 (6B) after 20 hrs by CLSI-based microdilution method; format: functional
# [15] = Drug metabolism in ICR mouse liver microsomes at 10 uM preincubated with NADPH for 10 mins and measured after 60 mins by LC-MS/MS analysis; format: ADME, Microsome; settings: read-out: Drug metabolism
# [16] = Mitochondrial toxicity in human HepG2 cells assessed as reduction in cell viability after 24 hrs in presence of glucose by CellTiter-Glo assay; format: cell-based
# How it was run: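 HepG2 cells grown in DMEM with 10 mM glucose, treated 24 h; viability read by CellTiter-Glo luminescence. Value is the concentration giving 90% loss of viability (CC90) from dose-response curves, top concentration 300 µM.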
# [17] = Mitochondrial toxicity in human HepG2 cells assessed as reduction in cell viability after 24 hrs in presence of galactose by CellTiter-Glo assay; format: cell-based
# How it was run: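 HepG2 cells are grown in DMEM supplemented with 10 mM galactose or 10 mM glucose and treated for 24 h. Viability is read by CellTiter-Glo luminescence. The CC90 is the concentration inhibiting 90% of cell viability, taken from dose–response curves. Oligomycin and tamoxifen serve as controls.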
# [18] = test system: Streptococcus pneumoniae; experiment: Bactericidal activity against Streptococcus pneumoniae D39 after 24 hrs; format: functional; settings: D39, 24 h
# [19] = test system: Streptococcus pneumoniae; experiment: Antibacterial activity against amoxicillin/penicillin/cefotaxime/erythromycin/tetracycline-resistant Streptococcus pneumoniae TH2784 (19F) after 20 hrs by CLSI-based microdilution method; format: functional
# [20] = test system: Streptococcus pneumoniae; experiment: Antibacterial activity against amoxicillin/penicillin/chloramphenicol/erythromycin/meropenem/cefotaxime-resistant Streptococcus pneumoniae TH2582 (19A) after 20 hrs by CLSI-based microdilution method; format: functional
# [21] = test system: Streptococcus pneumoniae D39; experiment: Inhibition of wild-type Streptococcus pneumoniae D39 ATP synthase atpE assessed as intracellular pH at 10 uM measured at 5 mins intervals by pH-sensitive GFP-based fluorescence assay (reference value: 7.34 +/- 0.04); format: cell-based
# How it was run: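 S. pneumoniae D39 WT and isogenic atpE G142C or G145A mutants carry a plasmid-borne ratiometric pH-sensitive GFP biosensor. Cells are in PBS pH 7.2 with 10 mM glucose and are treated with compound, DMSO (0.5% v/v) or CCCP (10 µM). Intracellular pH is read immediately and at 5-min intervals. Two independent experiments, each in triplicate.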
# [22] = test system: Staphylococcus epidermidis; experiment: Antibacterial activity against Staphylococcus epidermidis; format: functional
# [23] = test system: Streptococcus pyogenes; experiment: Antibacterial activity against Streptococcus pyogenes; format: functional
# [24] = test system: Streptococcus pneumoniae; experiment: Antibacterial activity against Streptococcus pneumoniae; format: functional
# How it was run: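 MIC read per CLSI guidelines as the lowest concentration giving complete inhibition of visible growth. The main screen used strain D39. A further panel covered drug-sensitive, multidrug-resistant and optochin-resistant strains, including R6 carrying atpE point mutations G142C or G145A made by a PCR-based approach.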
# [25] = test system: Enterococcus faecium; experiment: Antibacterial activity against Enterococcus faecium; format: functional
# [26] = test system: Staphylococcus aureus; experiment: Antibacterial activity against Staphylococcus aureus; format: functional
# [27] = test system: Enterococcus faecalis; experiment: Antibacterial activity against Enterococcus faecalis; format: functional
# [28] = Elimination half life in human
# [29] = Protein binding in plasma (unknown origin); format: ADME, cell-free; settings: read-out: PPB
# [30] = Cmax in human; format: ADME
# [31] = Drug metabolism in ICR mouse liver microsomes assessed as [(1S,2S,4S,5Z)-5-ethylidenequinuclidin-2-yl]-(6-hydroxy-4-quinolyl)methanone metabolite formation at 10 uM preincubated with NADPH for 10 mins by LC-MS/MS analysis; format: ADME, Microsome
# [32] = Drug metabolism in ICR mouse liver microsomes assessed as [6-(cyclobutoxy)-4-quinolyl]-[(1S,2S,4S,5Z)-5-(2-hydroxyethylidene)quinuclidin-2-yl]methanone metabolite formation at 10 uM preincubated with NADPH for 10 mins by LC-MS/MS analysis; format: ADME, Microsome
# [33] = Drug metabolism in ICR mouse liver microsomes assessed as ) 6-(cyclobutoxy)-4-[(R)-hydroxy-[(1S,2S,4S,5Z)-5-(2-hydroxyethylidene)quinuclidin-2-yl]methyl]-1H-quinolin-2-one metabolite formation at 10 uM preincubated with NADPH for 10 mins by LC-MS/MS analysis; format: ADME, Microsome
# [34] = Drug level in ICR mouse liver microsomes treated with 6-Cyclobutoxy-(R)-4-[((1S,2S,4S,5Z)-5-ethylidene-1-azabicyclo-[2.2.2]octan-2-yl)hydroxymethyl]quinoline at 10 uM preincubated with NADPH for 10 mins and measured after 90 mins by LC-MS/MS analysis; format: ADME, Microsome; settings: 1.5 h
# [35] = Drug metabolism in ICR mouse liver microsomes assessed as (2S,3S,4S,5R,6R)-6-[[4-[(R)-[(1S,2S,4S,5Z)-5-ethylidenequinuclidin-2-yl]-hydroxy-methyl]-6-quinolyl]oxy]-3,4,5-trihydroxy-tetrahydropyran-2-carboxylic acid metabolite formation at 10 uM preincubated with NADPH for 10 mins by LC-MS/MS analysis; format: ADME, Microsome
# [36] = Drug level in ICR mouse liver microsomes treated with 6-Cyclobutoxy-(R)-4-[((1S,2S,4S,5E)-5-ethylidene-1-azabicyclo[2.2.2]octan-2-yl)hydroxymethyl]quinoline at 10 uM preincubated with NADPH for 10 mins and measured after 90 mins by LC-MS/MS analysis; format: ADME, Microsome; settings: 1.5 h
# [37] = test system: Streptococcus pneumoniae; experiment: Antibacterial activity against optochin-resistant Streptococcus pneumoniae R6 expressing atpE G145A mutant after 20 hrs by CLSI-based microdilution method; format: functional; settings: R6, 20 h
# [38] = test system: Streptococcus pneumoniae; experiment: Antibacterial activity against penicillin/erythromycin/meropenem/tetracycline-resistant Streptococcus pneumoniae TH2863 (19F) after 20 hrs by CLSI-based microdilution method; format: functional
# [39] = test system: Streptococcus pneumoniae; experiment: Antibacterial activity against Streptococcus pneumoniae R6 after 20 hrs by CLSI-based microdilution method; format: functional; settings: R6, 20 h
# [40] = test system: Streptococcus pneumoniae; experiment: Antibacterial activity against optochin-resistant Streptococcus pneumoniae R6 expressing atpE G142C mutant after 20 hrs by CLSI-based microdilution method; format: functional; settings: R6, 20 h
SMILES,MIC [1],AUC(0-t) [2],clearance [3],Tmax [4],bioavailability [5],half-life [6],Cmax [7],Tmax [8],CC50 at 48 h [9],AUC(0-t) [10],half-life [11],Cmax [12],Vd [13],"metabolised at 1 h, 10 µM [15]",CC90 at 24 h [16],CC90 at 24 h [17],also measured
C/C=C1/C[N@]2CC[C@H]1C[C@H]2[C@H](O)c1ccnc2ccc(OC3CCC3)cc12,0.7 µM,175 ng·h/mL,230 mL/min/kg,4.98 min,21%,26.4 min,331 ng/mL,1.98 min,65 µM,368 ng·h/mL,42 min,399 ng/mL,8.8 L/kg,–,–,–,–
C/C=C1/CN2CC[C@H]1C[C@H]2[C@H](O)c1ccnc2ccc(O)cc12,52 µM,190 ng·h/mL,207 mL/min/kg,4.98 min,23.3%,67.2 min,619 ng/mL,1.98 min,> 100 µM,442 ng·h/mL,54.6 min,511 ng/mL,20 L/kg,89%,> 300 µM,300 µM,MIC [14]: 128 µg/mL; MBC [18]: 16 µg/mL; MIC [19]: 4 µg/mL; MIC [20]: 64 µg/mL
N#CC(C#N)=NNc1cccc(Cl)c1,–,–,–,–,–,–,–,–,–,–,–,–,–,–,–,–,pH [21]: 5.43
OC(c1cc(C2C[C@H]3CC[C@@H]2CC3)nc2c(Cl)c(Cl)ccc12)C1CCCCN1 (stereo partly drawn),–,–,–,–,–,–,–,–,–,–,–,–,–,–,–,–,MIC [22]: 1.5 to 6.3 µg/mL; MIC [23]: 1.5 to 6.3 µg/mL; MIC [24]: 0.08 to 1.25 µg/mL; MIC [25]: 1.5 to 6.3 µg/mL; MIC [26]: 1.5 to 6.3 µg/mL; MIC [27]: 1.5 to 6.3 µg/mL
"O[C@@H](c1cc(C(F)(F)F)nc2c(C(F)(F)F)cccc12)[C@H]1CCCCN1 [(S,R)-MEFLOQUINE]",–,–,–,–,–,–,–,–,–,–,–,–,–,–,–,–,MIC [22]: 16 µg/mL; half-life [28]: 20 days; MIC [24]: 0.4 to 0.8 µg/mL; fraction unbound [29]: < 0.02; MIC [26]: 16 µg/mL; Cmax [30]: 50 ng/mL; MIC [27]: 16 µg/mL
C/C=C1\C[N@]2CC[C@H]1C[C@H]2[C@H](O)c1ccnc2ccc(OC3CCC3)cc12,1.4 µM,235 ng·h/mL,172 mL/min/kg,15 min,13.6%,25.2 min,207 ng/mL,1.98 min,59 µM,319 ng·h/mL,41.4 min,521 ng/mL,6.3 L/kg,99.8%,–,–,Drug metabolism [31]: Metabolite_Detected; Drug metabolism [32]: Metabolite_Detected; Drug metabolism [33]: Metabolite_Detected; Drug uptake [34]: Active; Drug metabolism [35]: Metabolite_Detected; Drug uptake [36]: Active
CCOc1ccc2nccc([C@@H](O)[C@@H]3C[C@@H]4CCN3C[C@@H]4CC)c2c1 [ETHYLHYDROCUPREINE],6 to 12 µM,144 ng·h/mL,274 mL/min/kg,30 min,109%,31.8 min,639 ng/mL,1.98 min,> 100 µM,1570 ng·h/mL,60 min,375 ng/mL,12.7 L/kg,87%,300 µM,300 µM,MIC [37]: 16 µg/mL; MIC [38]: 4 to 8 µg/mL; MIC [14]: 2 µg/mL; MIC [39]: 2 µg/mL; MBC [18]: 4 µg/mL; MIC [19]: 2 µg/mL; MIC [40]: 64 µg/mL; MIC [20]: 2 µg/mL
